Compound activity as filed in PubChem BioAssay.
An excerpt weighted towards active compounds, which were near 1.4% of everything screened.
NR2E3 ag-1: activates human photoreceptor nuclear receptor NR2E3; GST-NR2E3/biotin-RetCOR TR-FRET, 1536-well; inhibition of corepressor binding, % at 4.78 µM; 320,000 tested, 0.12% active; AID 2300;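 active = percent inhibition above the cutoff of mean plus 3 SD of all tested compounds, set per screening campaign, cut at about 20% in these data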
Target sequence (Q9Y5X4 whole entry, looked up): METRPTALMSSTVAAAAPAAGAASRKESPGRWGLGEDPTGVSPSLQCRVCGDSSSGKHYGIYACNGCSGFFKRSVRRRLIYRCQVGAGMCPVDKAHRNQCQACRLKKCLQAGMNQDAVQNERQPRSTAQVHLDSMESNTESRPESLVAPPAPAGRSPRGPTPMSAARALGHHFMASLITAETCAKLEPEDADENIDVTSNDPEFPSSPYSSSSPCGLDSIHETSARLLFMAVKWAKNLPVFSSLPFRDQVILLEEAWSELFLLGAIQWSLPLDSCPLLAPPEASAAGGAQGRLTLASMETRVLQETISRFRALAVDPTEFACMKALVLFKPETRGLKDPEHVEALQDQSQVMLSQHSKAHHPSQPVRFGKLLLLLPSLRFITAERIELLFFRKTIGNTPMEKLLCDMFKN
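Material – GST-tagged NR2E3 plus biotinylated RetCOR corepressor · Quantity – NR2E3 fusion 1.35 nM · Times – 5 h incubation at 4 °C · Medium – pH 7.5 Tris-based buffer · Technique – TR-FRET, Eu(K)-anti-GST donor, streptavidin-D2 acceptor, ex 340, em 617/671 nm · Benchmarks – high control biotin, low control 0.6% DMSO · Format – 1536-well plates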
NR2E3 ag-2: agonists of human NR2E3 nuclear receptor | inhibition of corepressor binding, % at 3.98 µM | CHO-S Gal4-NCOR/VP16-NR2E3 two-hybrid, luciferase | 360,000 tested, 0.35% active | Q9Y5X4 | AID 602229;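 active = inhibition above the mean of all tested compounds plus 3 SD, cut at about 70% in these data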;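 note: higher means lower luciferase signal from less NR2E3 corepressor binding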
PG9 Ab binder: small molecules binding HIV-1 gp120 antibody PG9; inhibition, % at 6.7 µM; TR-FRET gp120-PG9 antibody binding; 360,000 tested, 0.43% active; in the data active = inhibition above about 8.5%
Rev-erbA mod: Rev-erb alpha (human) modulation | Rev-erbα–FITC-DNA binding, fluorescence polarization, 90 min | activity, % at 10 µM | 370,000 tested, 0.79% active | AID 1259318;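 active = activity above about 14%, limit read from the data; passing the limit was not always enough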
PG9 binder conf: PG9 antibody binding, confirmed; shares compounds with PG9 Ab binder; TR-FRET PG9 antibody binding, biochemical; inhibition, % at 6.7 µM; 1,500 tested, 90% active; AID 651571; in the data active = inhibition above about 9%
PGV04 Ab binding: counter-screen for PG9 binders: binding control antibody PGV04; shares compounds with PG9 Ab binder; TR-FRET PGV04 antibody-gp120 binding, biochemical; inhibition, % at 6.7 µM; 1,500 tested, 95% active; AID 651604; in the data active = inhibition above about 9.5%
PG9 bind DR: PG9 antibody binding, dose response | IC50, µM | TR-FRET PG9 antibody-gp120 binding inhibition | shares compounds with PG9 Ab binder | 95 tested, under 10 active; in the data active = IC50 below about 10 µM
PGV04 binding DR: binds control antibody PGV04 in PG9 counter-screen; shares compounds with PG9 Ab binder; TR-FRET binding to control antibody PGV04; IC50, µM; 95 tested, 20% active
PG126 DR counter: binds control antibody PG126 in PG9 counter-screen. IC50, µM. shares compounds with PG9 Ab binder. AID 651939. 95 tested, 20% active. TR-FRET binding to antibody PG126, counterscreen
A number is an active result; . = inactive; / = no result given. Cut-off read from the data, not from the text of the source, unless noted: active = IC50 below about 9 µM; inactive = the rest.

SMILES | NR2E3 ag-1 | NR2E3 ag-2 | PG9 Ab binder | Rev-erbA mod | PG9 binder conf | PGV04 Ab binding | others
Cc1ccc(-c2cc3nc(C)cc(N4CCN(C(=O)c5ccoc5)CC4)n3n2)cc1 | / | . | . | . | / | /
O=C(Nc1ccc2oc(-c3ccncc3)nc2c1)c1ccccc1F | . | . | 23 | . | 32 | 53
Cc1cccc(NC(=O)CSc2nnc(-c3cc(C)n(-c4ccccc4)c3C)o2)c1C | . | . | . | . | / | /
O=C1COc2ccc(C(=O)COC(=O)CCSc3ccc(Cl)cc3)cc2N1 | . | . | 13 | . | 30 | 44
Cc1ccc(C(=O)NCCNc2nc3cc(C)c(C)cc3cc2C)cc1 | . | . | 8.9 | . | 18 | 22
COCCn1c(=NC(=O)c2sc3ccccc3c2Cl)sc2cc(S(N)(=O)=O)ccc21 | . | . | 18 | . | 24 | 35
COc1ccc(-c2cc3ncc(-c4ccccc4)c(N)n3n2)cc1 | / | . | . | . | / | /
Cc1ccc(C)c(C(=O)OCC(=O)NC(=O)NCc2ccccc2)c1 | / | . | . | . | / | /
CC(C)(C)CNC(=O)c1cc2c(Br)ccc(Br)c2nc1N | / | . | 10.0 | . | . | 14
COCCN1CCC(CO)C1 (stereo not drawn) | / | . | 10.3 | . | . | 10.8
COc1ccc(C(=O)NCCN(C)C)c2nc3ccccc3cc12 | / | . | 23 | . | 20 | 18 | PG9 bind DR=.;PGV04 binding DR=.;PG126 DR counter=.
Cc1ccc(NC(=O)CNC(=O)c2sc3ccccc3c2Cl)nc1 | . | . | 15 | . | 13 | 28
Cc1nc2ccccc2nc1CSc1nncs1 | . | . | 9.8 | . | . | .
CN(C)C=Nc1ncc2c3ccccc3n(CCN(C)C)c2c1C#N | . | . | . | . | / | /
CC(=O)c1cc(-c2ccc(-c3cc(C(=O)O)c4ccccc4n3)cc2)c(=O)n2c1CCC2 | / | / | / | . | / | /
CSc1ccc(S(=O)(=O)Nc2ccccc2C(=O)N2CCOCC2)cc1 | . | . | 8.8 | . | 22 | 22 | PG9 bind DR=.;PGV04 binding DR=.;PG126 DR counter=.
O=C1CSc2ccc(C(=O)N3CCCC(C(=O)N4CCCC4)C3)cc2N1 (stereo not drawn) | / | / | / | . | / | /
CCCCOCCCNC(=O)C[C@H]1C[C@@]2(C(=O)OC)C(=C[C@H](COCc3ccccc3)O[C@@H]2C)N(CCc2ccc(OC)c(OC)c2)C1=O | / | / | / | . | / | /
COc1ccc(C2=NN(C(=O)CSc3ncccn3)C(c3ccc(C)cc3)C2)cc1 (stereo not drawn) | . | . | . | . | / | /
Cc1cc(/C=C2\SC(=S)N(Cc3ccco3)C2=O)c(C)n1-c1cccnc1 | / | . | . | . | / | /
COc1ccc(C2/C(=C(/O)c3ccccc3)C(=O)C(=O)N2c2ccccn2)cc1 (stereo not drawn) | . | . | . | . | / | /
O=C(NC[C@@H]1CCCO1)c1cccc2c1C(=O)c1ccc(N3CCOCC3)cc1S2(=O)=O | / | . | . | . | / | /
CCCC(=O)Nc1nnc(-c2cccc(OCC)c2)s1 | . | . | 16 | . | 22 | 39
Cc1ccc(NC(=O)Cn2c(=O)c3cccn3c3ccccc32)cc1 | . | . | 21 | . | 19 | 27
COc1ccccc1-c1n[nH]c(=S)o1 | . | . | 18 | . | 13 | 24
SMILES | NR2E3 ag-1 | NR2E3 ag-2 | PG9 Ab binder | Rev-erbA mod | PG9 binder conf | PGV04 Ab binding | others
COc1ccc(CNC(=O)CN(C(=O)c2cc3sccc3n2C)C2CCCC2)cc1 | . | . | 13 | . | 11 | 14
COc1ccc(NC(=O)c2c(NC(=O)CNCC(C)C)sc3c2CCC3)c(OC)c1 | . | . | 11.5 | . | 9.9 | 9.5 | PG9 bind DR=.;PGV04 binding DR=.;PG126 DR counter=.
CCN1CCCCC(NC(=O)c2ccc(F)c(F)c2)C1=O (stereo not drawn) | / | / | / | . | / | /
CC(=O)c1cccc(NC(=O)Cn2nc(-c3ccccc3Cl)ccc2=O)c1 | . | . | . | . | / | /
C#C[C@]1(OC(C)=O)CCC2C3CCC4=C/C(=N/O)CCC4C3CC[C@@]21CC (stereo partly drawn) | / | / | / | . | / | /
COc1ccc(CN2C(=O)N3Cc4ccc(C)cc4C3CS2(=O)=O)cc1 (stereo not drawn) | / | / | / | . | / | /
CN1CCN(CCCNC(=O)c2ccc3c(c2)N(Cc2ccc(F)cc2)CCS3)CC1 | . | . | 16.7 | . | 15.3 | 23.8
C#CCNC(=O)c1cc2c(Br)ccc(Br)c2nc1N | / | . | 17 | . | 18 | 22
Cc1cc(C)c2c(=N)c3ccccc3n(CCCCCCCCn3c4ccccc4c(=N)c4c(C)cc(C)nc43)c2n1 | / | . | 9.7 | . | 28 | 33
Cc1cccc(C(=O)OCC(=O)c2ccc3c(c2)NC(=O)CO3)c1 | / | . | 15 | . | 16 | 27
CCCCC(=O)Nc1nn(CC)c2nc3c(C)cccc3cc12 | . | . | 9.7 | . | 11.0 | 15.0
CN(C)c1ccc(-c2cccc(C3CC=CC4C3C(=O)N(Cc3ccccc3)C4c3ccc4ccccc4c3)c2)cc1 (stereo not drawn) | . | . | 26 | . | 36 | 48
CCOC(=O)c1ccc2nc(NC(C)=O)sc2c1 | . | . | . | . | / | /
CC(=O)c1ccc2c3c(cccc13)C(=O)N(CCc1ccccc1)C2=O | . | . | . | . | / | /
CC(=O)c1sc(C(C)(C)C)cc1NC(=O)c1ccccc1C(=O)O | . | . | 48.2 | . | 57.4 | 64.7
CS(=O)(=O)c1ccc2nc(NC(=O)Nc3ccccc3F)sc2c1 | . | . | 33.4 | . | 27.3 | 45.9
CC(C)(C)NC(=O)CN1C(=O)c2cccc3cccc1c23 | / | . | . | . | / | /
COc1ccc(/C(O)=C2/C(=O)C(=O)N(CCCN(C)C)C2c2ccc(Cl)cc2)cc1OC (stereo not drawn) | . | . | 13 | . | 23 | 30
O=C1c2cccnc2C(=O)N1CO | . | . | . | . | / | /
COC(=O)c1cc2c(c3c4ccccc4n(S(=O)(=O)c4cccc(C)c4)c13)C(=O)N(C)C2 | / | / | . | . | / | /
CCOC(=O)C1=C(C)NC(SCC(N)=O)=C(C#N)C1c1ccccc1 (stereo not drawn) | . | . | 13.8 | . | . | 10.3
COc1ccc(S(=O)(=O)NNC(=O)c2csc(-n3nc(C)cc3C(F)(F)F)n2)cc1OC | . | . | 10.4 | . | . | 11.4
COc1cccc(N2CC(O)=C(c3nc4ccccc4c(=O)[nH]3)C2=N)c1 | . | . | / | / | / | /
CCC(=O)c1ccc(OCC(=O)c2ccc3c(c2)NC(=O)CO3)cc1 | . | . | 16 | . | 38 | 38 | PG9 bind DR=.;PGV04 binding DR=.;PG126 DR counter=.
COc1cc(NS(=O)(=O)c2ccc(N/C=C\C(=O)c3ccc(C)cc3)cc2)nc(OC)n1 | . | . | . | . | / | /
Cc1c(C(=O)Nc2ccccc2F)sc2nc3n(c(=O)c12)CCC3 | . | . | . | . | / | /
O[C@H](COc1ccc(C(F)(F)F)cc1)CN1CCC(C(O)(c2ccccc2)c2ccccc2)CC1 | / | / | / | . | / | /
CCn1c(SCC(=O)NN=Cc2cccc(OCc3ccccc3)c2)nnc1-c1ccc(OC)c(OC)c1 | / | / | / | . | / | /
COc1cccc(CN(C)C(=O)c2cc(COc3c(F)cccc3F)on2)c1 | . | . | . | . | / | /
